Calls of active or inactive are those of the source. The calls are words filed in the database; no cut-off is given here.
What was measured:
[1] = biological target: Serine/threonine-protein kinase PLK1 (Homo sapiens, UniProt P53350); experiment: Inhibition of human PLK1 expressed in baculovirus infected in Trichoplusia ni cells using Biotin-Ahx-SFNDTLDFD as substrate in presence of ATP by TopCount scintillation proximity assay; parameters: species or system Trichoplusia ni cell
Summary of the method: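 Baculovirus-expressed PLK1 kinase domain (2 nmol/L) in 25 mmol/L HEPES pH 7.2, 15 mmol/L MgCl2, 1 μmol/L ATP plus [γ-33P]ATP, 1 μmol/L biotinylated peptide substrate, BSA and DTT; 1–1.5 h at 22°C. Stopped with EDTA/streptavidin SPA beads. Signal above EDTA background converted to percent inhibition versus DMSO-only wells.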

Aurora kinase A = biological target: T1, Aurora kinase A (Homo sapiens, UniProt O14965); experiment: Inhibition of Aurora A (unknown origin)
T1 sequence (O14965 whole entry): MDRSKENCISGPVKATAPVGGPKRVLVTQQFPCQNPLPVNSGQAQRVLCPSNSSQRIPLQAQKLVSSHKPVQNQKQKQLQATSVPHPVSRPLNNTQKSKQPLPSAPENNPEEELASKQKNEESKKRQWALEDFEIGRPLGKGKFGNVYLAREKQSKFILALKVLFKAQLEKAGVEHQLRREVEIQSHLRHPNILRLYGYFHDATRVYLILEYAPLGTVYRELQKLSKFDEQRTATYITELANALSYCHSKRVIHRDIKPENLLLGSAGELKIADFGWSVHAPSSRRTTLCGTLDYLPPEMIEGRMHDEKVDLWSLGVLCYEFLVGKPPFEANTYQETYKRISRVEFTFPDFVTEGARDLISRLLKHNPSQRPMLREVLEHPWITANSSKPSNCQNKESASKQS

[2] = Inhibition of EGFR (unknown origin); parameters: species or system Homo sapiens
BT-474 = experiment: Antiproliferative activity against human BT-474 cells assessed as inhibition of cell growth; assay type: functional, cell-based
MES-SA = experiment: Antiproliferative activity against DX5 resistant human MES-SA cells assessed as inhibition of cell growth; assay type: functional, cell-based
Summary of the method: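 Cells grown 3 days in 96-well plates, seeded so vehicle controls stay in log growth (MES-SA/DX5 7,000, MES-SA 6,000, HDF 5,000 per well). Exposed to 3-fold dilutions, 30–0.00152 μmol/L, in medium with 5% FBS, 50 μg/mL gentamicin and 0.3% (v/v) DMSO. HDF medium was low-glucose DMEM; MES-SA lines used McCoy's 5A.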

[3] = Selectivity ratio of IC50 for cytotoxicity against human HDF cells to IC50 for antiproliferative activity against human PC-3 cells; assay type: toxicity, cell-based; conditions: HDF cells versus PC-3 cells
NCI-H460 [4] = experiment: Antiproliferative activity against human NCI-H460 cells assessed as outgrowth of cells at 0.37 micromol/L incubated for 72 hrs; assay type: functional, cell-based; conditions: dose 0.37 µmol/L
Summary of the method: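 HDF seeded at 1,300 and H460 at 600 per well in 96-well plates. After 24 h, exposed to vehicle (0.3% DMSO) or compound at 0.37–30 μmol/L for 72 h. Wells were then washed with PBS and refed with drug-free medium containing gentamicin. Regrowth was followed by methylene blue staining at set time points over 13 days in total.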

NHDF [5] = experiment: Induction of cell cycle arrest in human HDF cells assessed as accumulation of cells at S phase at 1 micromol/L incubated for 24 hrs by propidium iodide staining based flow cytometry analysis (reference value: 13.2 %); assay type: toxicity; conditions: 1 µM, dose 1 µmol/L
Summary of the method: (§1)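 Cells seeded in six-well plates at densities that keep them in log growth (HDF 120,000, 60,000 or 30,000; H460 100,000, 50,000 or 25,000 per well for 24, 48 or 72 h). Treated with 1 or 3 μmol/L. Floating and adherent cells collected, ethanol-fixed, permeabilized with Triton X-100 and stained with propidium iodide. DNA content read by flow cytometry as % singlet cells.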

NHDF [6] = experiment: Induction of cell cycle arrest in human HDF cells assessed as accumulation of cells at Sub-2N phase at 1 micromol/L incubated for 24 hrs by propidium iodide staining based flow cytometry analysis (reference value: 0.2 %); assay type: toxicity; conditions: 1 µM, dose 1 µmol/L; summary of the method: as §1
NHDF [7] = experiment: Induction of cell cycle arrest in human HDF cells assessed as accumulation of cells at Sub-2N phase at 3 micromol/L incubated for 24 hrs by propidium iodide staining based flow cytometry analysis (reference value: 0.2 %); assay type: toxicity; conditions: 3 µM, dose 3 µmol/L; summary of the method: as §1
NHDF [8] = experiment: Induction of cell cycle arrest in human HDF cells assessed as accumulation of cells at G1 phase at 1 micromol/L incubated for 48 hrs by propidium iodide staining based flow cytometry analysis (reference value: 72.8 %); assay type: toxicity; conditions: 1 µM, dose 1 µmol/L; summary of the method: as §1
NHDF [9] = experiment: Induction of cell cycle arrest in human HDF cells assessed as accumulation of cells at G2-M phase at 1 micromol/L incubated for 72 hrs by propidium iodide staining based flow cytometry analysis (reference value: 8.2 %); assay type: toxicity; conditions: 1 µM, dose 1 µmol/L; summary of the method: as §1
NHDF [10] = experiment: Induction of cell cycle arrest in human HDF cells assessed as accumulation of cells at Sub-2N phase at 1 micromol/L incubated for 72 hrs by propidium iodide staining based flow cytometry analysis (reference value: 0.7 %); assay type: toxicity; conditions: 1 µM, dose 1 µmol/L; summary of the method: as §1
NCI-H460 [11] = experiment: Induction of cell cycle arrest in human NCI-H460 cells assessed as accumulation of cells at >4N phase at 1 micromol/L incubated for 24 hrs by propidium iodide staining based flow cytometry analysis (reference value: 1.2 %); assay type: functional; conditions: dose 1 µmol/L, at 1 µM; summary of the method: as §1
NCI-H460 [12] = experiment: Induction of cell cycle arrest in human NCI-H460 cells assessed as accumulation of cells at G1 phase at 3 micromol/L incubated for 48 hrs by propidium iodide staining based flow cytometry analysis (reference value: 50.9 %); assay type: functional; conditions: dose 3 µmol/L, at 3 µM
NCI-H460 [13] = experiment: Induction of cell cycle arrest in human NCI-H460 cells assessed as accumulation of cells at G2-M phase at 1 micromol/L incubated for 48 hrs by propidium iodide staining based flow cytometry analysis (reference value: 22.5 %); assay type: functional; conditions: dose 1 µmol/L, at 1 µM
NCI-H460 [14] = experiment: Induction of cell cycle arrest in human NCI-H460 cells assessed as accumulation of cells at G2-M phase at 3 micromol/L incubated for 48 hrs by propidium iodide staining based flow cytometry analysis (reference value: 22.5 %); assay type: functional; conditions: dose 3 µmol/L, at 3 µM
NCI-H460 [15] = experiment: Induction of cell cycle arrest in human NCI-H460 cells assessed as accumulation of cells at >4N phase at 1 micromol/L incubated for 48 hrs by propidium iodide staining based flow cytometry analysis (reference value: 0.9 %); assay type: functional; conditions: dose 1 µmol/L, at 1 µM; summary of the method: as §1
NCI-H460 [16] = experiment: Induction of cell cycle arrest in human NCI-H460 cells assessed as accumulation of cells at G1 phase at 1 micromol/L incubated for 72 hrs by propidium iodide staining based flow cytometry analysis (reference value: 58.2 %); assay type: functional; conditions: dose 1 µmol/L, at 1 µM; summary of the method: as §1
NCI-H460 [17] = experiment: Induction of cell cycle arrest in human NCI-H460 cells assessed as accumulation of cells at G1 phase at 3 micromol/L incubated for 72 hrs by propidium iodide staining based flow cytometry analysis (reference value: 58.2 %); assay type: functional; conditions: dose 3 µmol/L, at 3 µM
NCI-H460 [18] = experiment: Induction of cell cycle arrest in human NCI-H460 cells assessed as accumulation of cells at G2-M phase at 3 micromol/L incubated for 72 hrs by propidium iodide staining based flow cytometry analysis (reference value: 18.2 %); assay type: functional; conditions: dose 3 µmol/L
NCI-H460 [19] = experiment: Induction of cell cycle arrest in human NCI-H460 cells assessed as accumulation of cells at >4N phase at 3 micromol/L incubated for 72 hrs by propidium iodide staining based flow cytometry analysis (reference value: 0.9 %); assay type: functional; conditions: dose 3 µmol/L, at 3 µM; summary of the method: as §1

Sequence of Serine/threonine-protein kinase PLK1 (P53350 whole entry, the tested form may be a part): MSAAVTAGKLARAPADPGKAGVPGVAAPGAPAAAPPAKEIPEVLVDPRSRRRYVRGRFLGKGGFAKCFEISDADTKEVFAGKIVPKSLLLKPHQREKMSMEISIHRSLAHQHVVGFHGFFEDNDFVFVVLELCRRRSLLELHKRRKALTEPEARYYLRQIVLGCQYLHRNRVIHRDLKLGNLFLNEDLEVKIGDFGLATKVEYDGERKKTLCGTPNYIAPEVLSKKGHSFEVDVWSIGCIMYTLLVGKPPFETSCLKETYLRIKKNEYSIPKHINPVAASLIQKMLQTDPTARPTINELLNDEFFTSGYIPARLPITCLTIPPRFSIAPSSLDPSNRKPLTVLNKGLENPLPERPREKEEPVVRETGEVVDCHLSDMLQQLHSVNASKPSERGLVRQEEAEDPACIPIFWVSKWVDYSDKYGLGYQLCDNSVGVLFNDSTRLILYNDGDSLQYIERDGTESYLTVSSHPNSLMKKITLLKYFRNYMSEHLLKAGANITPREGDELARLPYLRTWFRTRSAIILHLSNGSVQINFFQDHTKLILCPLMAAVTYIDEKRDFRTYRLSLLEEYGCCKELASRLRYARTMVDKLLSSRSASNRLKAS

COc1cc2ncn(-c3cc(OCc4ccccc4C(F)(F)F)c(C(N)=O)s3)c2cc1OC [GW843682X]
IC50 [1]: 2.2 nM
IC50 (Aurora kinase A): 4.8 µM
IC50 [2]: > 10 µM
IC50 (BT-474): 570 nM
IC50 (MES-SA): 210 nM
selectivity ratio [3]: 0.9
Activity (NCI-H460 [4]): Active
Activity (NHDF [5]): 10.2%
Activity (NHDF [6]): 0.3%
Activity (NHDF [7]): 0.2%
Activity (NHDF [8]): 55.3%
Activity (NHDF [9]): 21.6%
Activity (NHDF [10]): 1.3%
Activity (NCI-H460 [11]): 5.1%
Activity (NCI-H460 [12]): 7.5%
Activity (NCI-H460 [13]): 11.2%
Activity (NCI-H460 [14]): 14.4%
Activity (NCI-H460 [15]): 29%
Activity (NCI-H460 [16]): 2.5%
Activity (NCI-H460 [17]): 3.7%
Activity (NCI-H460 [18]): 4.7%
Activity (NCI-H460 [19]): 51%
